{
  "source": "ChEMBL document CHEMBL4014338",
  "about": "“Discovery of Small Molecules as Multi-Toll-like Receptor Agonists with Proinflammatory and Anticancer Activities” (J Med Chem, 2017)",
  "key": {"HeLa [1]": {"test_system": "HeLa", "assay": "Cell cycle arrest in human HeLa cells assessed as accumulation at S phase at 20 uM after 24 hrs by propidium iodide staining based flow cytometry (reference value: 31%)", "format": "functional"}, "HMEC [2]": {"test_system": "HMEC", "assay": "Antiproliferative activity against HMEC after 24 hrs by WST1 assay", "format": "cell-based", "conditions": "Homo sapiens", "in_short": "(§1)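 Cells seeded at 5 × 10^3/well and left 24 h, then given a concentration series for 24, 48 or 72 h. WST-1 reagent added and incubated at 37 °C for 30 min–2 h until color change; absorbance 450 nm. Growth inhibition = (1 − [sample − background]/[control − background]) × 100. IC50 mean ± SD, three cell preparations.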"}, "HeLa [3]": {"test_system": "HeLa", "assay": "Cell cycle arrest in human HeLa cells assessed as accumulation at G2/M phase at 40 uM after 24 hrs by propidium iodide staining based flow cytometry (reference value: 17%)", "format": "functional"}, "HeLa [4]": {"test_system": "HeLa", "assay": "Cell cycle arrest in human HeLa cells assessed as accumulation at G0/G1 phase at 20 uM after 24 hrs by propidium iodide staining based flow cytometry (reference value: 52%)", "format": "functional"}, "HeLa [5]": {"test_system": "HeLa", "assay": "Cell cycle arrest in human HeLa cells assessed as accumulation at G0/G1 phase at 30 uM after 24 hrs by propidium iodide staining based flow cytometry (reference value: 52%)", "format": "functional"}, "HMEC [6]": {"test_system": "HMEC", "assay": "Antiproliferative activity against HMEC after 72 hrs by WST1 assay", "format": "cell-based", "conditions": "Homo sapiens", "in_short": "as §1"}, "HeLa [7]": {"test_system": "HeLa", "assay": "Cell cycle arrest in human HeLa cells assessed as accumulation at G2/M phase at 10 uM after 24 hrs by propidium iodide staining based flow cytometry (reference value: 17%)", "format": "functional"}, "Toll-like receptor 2": {"target": "Toll-like receptor 2 (Homo sapiens, UniProt O60603)", "sequence (O60603 whole entry)": "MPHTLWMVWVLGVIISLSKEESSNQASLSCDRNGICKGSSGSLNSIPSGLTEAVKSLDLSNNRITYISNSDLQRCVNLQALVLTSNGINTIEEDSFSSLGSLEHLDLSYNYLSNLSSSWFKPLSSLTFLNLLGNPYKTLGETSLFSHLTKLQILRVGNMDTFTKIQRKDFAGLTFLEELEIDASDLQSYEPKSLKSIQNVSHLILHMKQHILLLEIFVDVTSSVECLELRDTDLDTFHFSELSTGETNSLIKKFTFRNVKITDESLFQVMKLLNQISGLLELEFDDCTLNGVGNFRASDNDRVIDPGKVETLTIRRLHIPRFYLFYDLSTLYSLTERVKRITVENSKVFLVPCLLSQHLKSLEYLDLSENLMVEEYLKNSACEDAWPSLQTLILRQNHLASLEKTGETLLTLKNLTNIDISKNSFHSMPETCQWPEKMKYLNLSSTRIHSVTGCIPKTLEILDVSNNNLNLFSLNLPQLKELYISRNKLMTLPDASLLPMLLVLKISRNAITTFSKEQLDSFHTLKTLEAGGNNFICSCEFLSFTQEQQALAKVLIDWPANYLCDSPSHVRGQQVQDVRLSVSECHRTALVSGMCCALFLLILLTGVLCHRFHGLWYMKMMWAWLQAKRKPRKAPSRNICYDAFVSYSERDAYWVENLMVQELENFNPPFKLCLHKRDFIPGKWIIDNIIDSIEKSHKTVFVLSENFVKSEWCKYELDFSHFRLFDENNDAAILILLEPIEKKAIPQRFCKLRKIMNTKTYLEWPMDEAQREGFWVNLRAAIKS", "assay": "Agonist activity at human TLR2 expressed in HEK293 cells assessed as induction of NF-kB activation-mediated SEAP production after 24 hrs by HTS assay", "format": "cell-based", "in_short": "(§2)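 Stable HEK293 lines expressing a single hTLR plus a SEAP reporter, grown in DMEM/10% FBS with selective antibiotics. Seeded at 5 × 10^4 cells/well for 24 h at 37 °C, then treated 24 h. Supernatant mixed with QUANTI-Blue, 1 h at 37 °C, OD 620 nm. Cognate agonists: Pam3CSK4 (TLR2), poly I:C (TLR3), LPS (TLR4), FLA-BS (TLR5), R848 (TLR7). EC50 as mean ± SD.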"}, "[8]": {"target": "Toll-like receptor 3 (Homo sapiens) (UniProt O15455)", "sequence (O15455 whole entry)": "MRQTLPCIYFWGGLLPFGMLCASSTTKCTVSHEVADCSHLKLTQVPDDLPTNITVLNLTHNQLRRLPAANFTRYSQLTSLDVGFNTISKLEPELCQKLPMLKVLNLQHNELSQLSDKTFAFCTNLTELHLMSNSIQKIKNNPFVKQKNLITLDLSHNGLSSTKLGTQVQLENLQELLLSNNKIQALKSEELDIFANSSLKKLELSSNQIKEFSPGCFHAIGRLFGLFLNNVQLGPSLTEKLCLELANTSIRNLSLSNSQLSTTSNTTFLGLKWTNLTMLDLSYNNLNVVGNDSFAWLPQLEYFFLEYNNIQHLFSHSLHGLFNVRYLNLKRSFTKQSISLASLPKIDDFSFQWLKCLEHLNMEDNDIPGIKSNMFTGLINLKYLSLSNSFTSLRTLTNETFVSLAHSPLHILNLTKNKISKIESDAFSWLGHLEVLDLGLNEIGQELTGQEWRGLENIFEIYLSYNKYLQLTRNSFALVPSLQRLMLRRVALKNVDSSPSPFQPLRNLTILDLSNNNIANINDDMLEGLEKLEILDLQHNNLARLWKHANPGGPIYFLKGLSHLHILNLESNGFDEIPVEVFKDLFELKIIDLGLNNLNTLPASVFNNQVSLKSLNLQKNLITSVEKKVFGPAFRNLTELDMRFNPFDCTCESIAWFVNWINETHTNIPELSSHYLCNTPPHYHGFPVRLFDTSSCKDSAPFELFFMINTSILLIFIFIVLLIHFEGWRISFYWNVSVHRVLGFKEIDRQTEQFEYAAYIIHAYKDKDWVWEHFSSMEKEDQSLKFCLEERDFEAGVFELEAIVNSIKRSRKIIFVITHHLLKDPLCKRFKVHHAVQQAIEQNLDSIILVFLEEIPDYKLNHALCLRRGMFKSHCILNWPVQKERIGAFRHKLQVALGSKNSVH", "assay": "Agonist activity at human TLR3 expressed in HEK293 cells assessed as induction of NF-kB activation-mediated SEAP production at 25 uM after 24 hrs by HTS assay relative to control", "format": "cell-based", "in_short": "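hTLR3 HEK293 SEAP reporter cells seeded at 5 × 10^4 cells/well for 24 h, exposed to 25 μM for 24 h. Supernatant SEAP detected with QUANTI-Blue (1 h, 37 °C, OD 620 nm). Activation normalized to untreated cells and expressed as fold change.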"}, "HeLa [9]": {"test_system": "HeLa", "assay": "Induction of apoptosis in human HeLa cells at 10 to 40 uM after 24 hrs by Annexin V-FITC/propidium iodide staining based flow cytometry (reference value: 10%)", "format": "functional", "in_short": "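HeLa cells seeded at 3 × 10^5/well and attached 24 h, treated 24 h with 10, 20, 30 or 40 μM (DMSO or poly I:C 5 μg/mL as controls). Harvested with EDTA-free trypsin, washed twice in PBS, stained with annexin V-FITC/PI, and analyzed by flow cytometry. Early plus late apoptotic percentages reported as mean ± SD of three experiments.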"}, "HeLa [10]": {"test_system": "HeLa", "assay": "Cell cycle arrest in human HeLa cells assessed as accumulation at G0/G1 phase at 10 uM after 24 hrs by propidium iodide staining based flow cytometry (reference value: 52%)", "format": "functional"}, "[11]": {"target": "T1, Toll-like receptor 3/8/9 (Homo sapiens) (UniProt O15455+Q9NR96+Q9NR97)", "T1 sequence (O15455 whole entry, looked up)": "as the sequence (O15455 whole entry) above", "T1 sequence (Q9NR96 whole entry, looked up)": "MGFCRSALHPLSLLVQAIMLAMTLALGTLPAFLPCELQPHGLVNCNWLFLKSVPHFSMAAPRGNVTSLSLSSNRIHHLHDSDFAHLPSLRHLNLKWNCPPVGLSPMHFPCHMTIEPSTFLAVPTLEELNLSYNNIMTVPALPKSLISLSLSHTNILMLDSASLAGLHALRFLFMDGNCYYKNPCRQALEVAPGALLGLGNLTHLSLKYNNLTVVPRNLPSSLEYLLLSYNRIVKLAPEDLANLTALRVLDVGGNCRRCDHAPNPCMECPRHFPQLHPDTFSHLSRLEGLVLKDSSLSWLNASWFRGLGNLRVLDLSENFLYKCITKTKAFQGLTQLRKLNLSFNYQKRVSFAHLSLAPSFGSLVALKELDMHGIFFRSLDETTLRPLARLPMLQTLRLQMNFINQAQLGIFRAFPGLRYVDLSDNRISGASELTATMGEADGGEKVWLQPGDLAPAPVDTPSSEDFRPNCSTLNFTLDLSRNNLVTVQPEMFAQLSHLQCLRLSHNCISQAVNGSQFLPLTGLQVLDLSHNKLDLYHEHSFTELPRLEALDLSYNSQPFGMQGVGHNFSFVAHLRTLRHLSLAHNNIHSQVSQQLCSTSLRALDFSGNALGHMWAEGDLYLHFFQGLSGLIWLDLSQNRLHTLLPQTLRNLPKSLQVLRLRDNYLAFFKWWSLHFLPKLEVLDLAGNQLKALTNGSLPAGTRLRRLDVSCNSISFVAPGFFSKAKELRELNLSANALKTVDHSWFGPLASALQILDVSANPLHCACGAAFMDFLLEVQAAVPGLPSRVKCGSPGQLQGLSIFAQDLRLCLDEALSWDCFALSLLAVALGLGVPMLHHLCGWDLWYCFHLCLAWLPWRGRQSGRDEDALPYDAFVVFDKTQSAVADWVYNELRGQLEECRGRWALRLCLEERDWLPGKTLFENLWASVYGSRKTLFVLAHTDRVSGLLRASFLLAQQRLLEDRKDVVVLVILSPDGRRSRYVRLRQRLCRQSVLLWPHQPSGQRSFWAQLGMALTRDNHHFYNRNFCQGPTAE", "T1 sequence (Q9NR97 whole entry, looked up)": "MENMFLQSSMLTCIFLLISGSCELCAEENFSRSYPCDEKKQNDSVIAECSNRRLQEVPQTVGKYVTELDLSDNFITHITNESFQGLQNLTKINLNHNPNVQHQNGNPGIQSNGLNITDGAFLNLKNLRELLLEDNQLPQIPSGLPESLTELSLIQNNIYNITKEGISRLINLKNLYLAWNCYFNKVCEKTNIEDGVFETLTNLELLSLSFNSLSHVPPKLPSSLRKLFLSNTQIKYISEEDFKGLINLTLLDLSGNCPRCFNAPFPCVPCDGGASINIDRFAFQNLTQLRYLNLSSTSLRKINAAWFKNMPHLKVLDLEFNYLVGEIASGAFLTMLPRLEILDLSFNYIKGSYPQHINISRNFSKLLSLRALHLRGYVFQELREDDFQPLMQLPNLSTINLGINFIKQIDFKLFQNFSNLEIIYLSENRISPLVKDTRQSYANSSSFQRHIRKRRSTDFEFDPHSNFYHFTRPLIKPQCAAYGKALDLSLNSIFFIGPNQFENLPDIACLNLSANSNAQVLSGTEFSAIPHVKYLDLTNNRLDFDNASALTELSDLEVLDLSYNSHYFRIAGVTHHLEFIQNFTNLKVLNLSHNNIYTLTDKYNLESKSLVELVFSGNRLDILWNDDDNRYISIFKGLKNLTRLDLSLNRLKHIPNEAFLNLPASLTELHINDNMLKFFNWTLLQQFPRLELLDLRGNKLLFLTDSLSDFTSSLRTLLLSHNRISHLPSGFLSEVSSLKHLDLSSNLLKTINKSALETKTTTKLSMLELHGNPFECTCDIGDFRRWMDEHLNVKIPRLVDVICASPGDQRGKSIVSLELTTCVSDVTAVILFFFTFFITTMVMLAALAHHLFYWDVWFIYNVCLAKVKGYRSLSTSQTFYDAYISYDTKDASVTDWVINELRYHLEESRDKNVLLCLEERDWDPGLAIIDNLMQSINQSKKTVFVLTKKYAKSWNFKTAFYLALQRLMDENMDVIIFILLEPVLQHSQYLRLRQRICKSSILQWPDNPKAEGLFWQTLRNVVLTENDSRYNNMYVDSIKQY", "assay": "Agonist activity at TLR3/TLR8/TLR9 in human THP1 cells assessed as increase in TNFalpha production after 24 hrs by ELISA", "format": "cell-based", "in_short": "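THP-1 cells (1.5 × 10^6/well) in RPMI 1640 with 10% FBS, differentiated with PMA (20 nM) for 2 days, then 24 h in fresh medium; nonadherent cells removed. Compound added at indicated concentrations for 24 h. Supernatant TNF-α measured by ELISA. Reference ligands were poly I:C, R848 and CpG ODN2006.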"}, "[12]": {"target": "T1, Toll-like receptor 3/8/9 (Homo sapiens)", "assay": "Agonist activity at TLR3/TLR8/TLR9 in human THP1 cells assessed as increase in TNFalpha mRNA level after 12 hrs by qRT-PCR method", "format": "cell-based", "in_short": "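THP-1 cells (1.5 × 10^6/well) differentiated with PMA (20 nM) for 2 days, then 24 h in fresh RPMI 1640; nonadherent cells removed. Treated with indicated compound concentrations for 12 h, washed with PBS, and mRNA measured by qRT-PCR. Expressed as fold change versus untreated control, poly I:C (5 μg/mL) as reference. Mean ± SD of three independent experiments.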"}, "Toll-like receptor 4": {"target": "Toll-like receptor 4 (Homo sapiens, UniProt O00206)", "sequence (O00206 whole entry)": "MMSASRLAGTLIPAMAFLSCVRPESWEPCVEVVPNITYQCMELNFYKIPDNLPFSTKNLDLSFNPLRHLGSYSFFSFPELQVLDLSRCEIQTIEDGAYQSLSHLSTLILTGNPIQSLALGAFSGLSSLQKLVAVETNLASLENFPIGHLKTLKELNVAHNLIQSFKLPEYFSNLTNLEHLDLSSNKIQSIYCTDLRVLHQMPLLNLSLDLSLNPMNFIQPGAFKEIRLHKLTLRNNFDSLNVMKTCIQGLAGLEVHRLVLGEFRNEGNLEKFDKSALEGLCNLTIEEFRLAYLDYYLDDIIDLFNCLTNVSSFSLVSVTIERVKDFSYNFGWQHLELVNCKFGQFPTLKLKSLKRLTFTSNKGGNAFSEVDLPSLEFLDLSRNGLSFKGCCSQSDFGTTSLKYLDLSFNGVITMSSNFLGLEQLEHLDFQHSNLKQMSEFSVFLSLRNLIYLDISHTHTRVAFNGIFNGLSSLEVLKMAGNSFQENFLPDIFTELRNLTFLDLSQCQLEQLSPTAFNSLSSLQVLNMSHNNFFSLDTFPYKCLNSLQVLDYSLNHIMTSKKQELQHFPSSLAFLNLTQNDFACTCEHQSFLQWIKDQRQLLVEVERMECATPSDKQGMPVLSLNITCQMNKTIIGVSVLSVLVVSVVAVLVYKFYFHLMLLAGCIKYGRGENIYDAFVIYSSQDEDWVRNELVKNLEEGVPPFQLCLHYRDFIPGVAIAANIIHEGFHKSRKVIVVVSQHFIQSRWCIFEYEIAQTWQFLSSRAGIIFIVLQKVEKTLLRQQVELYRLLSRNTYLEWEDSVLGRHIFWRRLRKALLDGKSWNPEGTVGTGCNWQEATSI", "assay": "Agonist activity at human TLR4 expressed in HEK293 cells assessed as induction of NF-kB activation-mediated SEAP production after 24 hrs by HTS assay", "format": "cell-based", "in_short": "as §2"}},
  "data": [
    {"smiles": "O=[N+]([O-])c1ccc(COc2cc3c(cc2OCc2ccc([N+](=O)[O-])cc2)OC2(C=C3)CCOCC2)cc1", "values": [
      {"measurement": "Activity", "setting": "HeLa [1]", "value": 37, "unit": "%"},
      {"measurement": "IC50", "setting": "HMEC [2]", "value": "> 100", "unit": "µM"},
      {"measurement": "Activity", "setting": "HeLa [3]", "value": 19, "unit": "%"},
      {"measurement": "Activity", "setting": "HeLa [4]", "value": 43, "unit": "%"},
      {"measurement": "Activity", "setting": "HeLa [5]", "value": 41, "unit": "%"},
      {"measurement": "IC50", "setting": "HMEC [6]", "value": 79.5, "unit": "µM"},
      {"measurement": "Activity", "setting": "HeLa [7]", "value": 19, "unit": "%"},
      {"measurement": "EC50", "setting": "Toll-like receptor 2", "value": "> 100", "unit": "µM"},
      {"measurement": "fold change (FC)", "setting": "[8]", "value": 13.9},
      {"measurement": "Activity", "setting": "HeLa [9]", "value": 17, "unit": "%"},
      {"measurement": "Activity", "setting": "HeLa [10]", "value": 46, "unit": "%"},
      {"measurement": "Activity", "setting": "[11]", "value": "Dose-dependent effect"},
      {"measurement": "Activity", "setting": "[12]", "value": "Dose-dependent effect"},
      {"measurement": "EC50", "setting": "Toll-like receptor 4", "value": "> 100", "unit": "µM"}
    ]}
  ]
}
